Calls of active or inactive are those of the source. The calls are words filed in the database; no cut-off is given here. Where a SMILES comes first, the peptide text is derived from it. Where only a bound is given, the exact number is not on record here.

The source of these data is ChEMBL document CHEMBL4330172, “Astratides: Insulin-Modulating, Insecticidal, and Antifungal Cysteine-Rich Peptides from Astragalus membranaceus” (J Nat Prod, 2019).

The test system of series [1] is Sf9. Kind of series: Cytotoxicity against Spodoptera frugiperda Sf9 cells assessed as induction of membrane integrity loss at 5 uM after 15 hrs by PKH26-labeling based phase contrast microscopic analysis. The series is classed as functional, cell-based. In a few lines: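 Sf9 cells grown at 26 °C in Sf-900 III SFM with 2% FBS. Incubated with 5 μM peptide at 26 °C for 15 h. Live-cell bright-field imaging at 0, 1, 4, 8 and 15 h to follow cell shape and membrane integrity.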

The nature of series [2]: Stability in water at 200 uM at 100 degC for 2 hrs by RP-HPLC analysis. The series is classed as physicochemical. Particulars: read-out: Stability. The method in brief:
(§1)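 Peptide at 200 μM held in a 100 °C water bath or in HCl (pH 2) for 2 h. Sampled at 0, 30, 60, 90 and 120 min, quenched on ice (heat) or with NaOH (acid). Remaining peptide measured by RP-HPLC, in triplicate.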

Series [3] deals with Beta-TC6. Kind of series: Decrease in insulin secretion in mouse BetaTC6 cells at 1 to 100 uM after 24 hrs by ELISA. Type of series: functional, cell-based. In a few lines:
(§2)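 Beta-TC-6 cells grown in high-glucose DMEM with 15% FBS at 37 °C, 5% CO2. Seeded 24 h, then treated 24 h with peptide (0.01, 0.1, 1, 10, 100 μM). Positive control 10 μM GW9508, negative control 0.1% DMSO. Secreted insulin measured by mouse insulin ELISA, reported in μIU/mL.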

Series [4] concerns Beta-TC6. Kind of series: Decrease in insulin secretion in mouse BetaTC6 cells assessed as insulin level at 1 to 100 uM after 24 hrs by ELISA (reference value: 1225.2 uIU/ml). The series is classed as functional. The method in brief:
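Beta-TC-6 cells grown in high-glucose DMEM with 15% FBS. Seeded at 5000 cells/mL for 24 h, then treated 24 h with peptide at 0.01, 0.1, 1, 10 or 100 μM. Controls were 10 μM GW9508 (positive) and 0.1% DMSO (negative). Secreted insulin measured by mouse insulin ELISA.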

The next series relates to pepsin. As to the kind of experiment: Stability in pH 2 HCl assessed as pepsin (unknown origin)-mediated compound hydrolysis by measuring parent compound remaining at 200 uM up to 6 hrs by RP-HPLC analysis. Particulars: human, pepsin in pH 2 HCl, read-out: Stability. Type of series: ADME. The method in brief: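 Peptide at 200 μM incubated at 37 °C for 6 h with 4 mg/mL pepsin in HCl (pH 2), or with 20 U/mL aminopeptidase I in 20 mM tricine/0.05% BSA (pH 8.0). Sampled at 0, 2, 4 and 6 h, quenched with NaOH or HCl. Remaining peptide measured by RP-HPLC, in triplicate.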

Another series relates to CHO-K1. Kind of series: Cytotoxicity against CHOK1 cells up to 200 uM after 24 hrs by MTT assay. Type of series: cell-based, Cricetulus griseus. Particulars: chinese hamster, cho-k1, 24 h. The method in brief:
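CHO-K1 cells grown at 37 °C, 5% CO2 in DMEM with 10% FBS, exposed 24 h to peptide at 0.01–200 μM. Negative control 0.1% DMSO, positive control 10% Triton X-100. Viability read by MTT (0.5 mg/mL, 4 h), then DMSO solubilisation 1 h, absorbance at 550 nm.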

The subject of series [5] is Sf9. Kind of series: Cytotoxicity against Spodoptera frugiperda Sf9 cells assessed as induction of membrane integrity loss at 10 uM after 24 hrs using Alex488-labeled test compound by PKH26/Hoechst staining based confocal microscopic analysis.
Series [6] concerns Beta-TC6. Kind of series: Decrease in insulin secretion in mouse BetaTC6 cells up to 1 uM after 24 hrs by ELISA. The series is classed as functional, cell-based. The method in brief: as §2
The nature of series [7]: Stability in pH 2 HCl at 200 uM for 2 hrs by RP-HPLC analysis. Type of series: physicochemical. To be noted: read-out: Stability. The method in brief:
as §1

In a further series the target is aminopeptidase (Homo sapiens, UniProt O43895+P15144+P28838+P50579+P53582+P55786+Q07075+Q6P179+Q6Q4G3+Q6UB28+Q8N6M6+Q8NDH3+Q9H4A4+Q9HAU8+Q9NQH7+Q9NQW7+Q9NZ08+Q9UIQ6+Q9ULA0). Kind of series: Stability in pH 8.0 20 mM tricine with 0.05% BSA assessed as aminopeptidase (unknown origin)-mediated compound hydrolysis by measuring parent compound remaining at 200 uM up to 6 hrs by RP-HPLC analysis. To be noted: aminopeptidase in pH 8.0 20 mM tricine with 0.05% BSA.

Series [8] is described as follows: Stability in human serum after 36 hrs by RP-HPLC analysis. Type of series: ADME, cell-free. To be noted: read-out: Stability. In a few lines: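 Peptide (0.2 mg) incubated with 25% human male AB serum in phenol red-free DMEM at 37 °C. Aliquots taken at 0, 12, 24 and 48 h, quenched with 95% EtOH, held 15 min at 4 °C and centrifuged. Intact peptide quantified by RP-HPLC, in triplicate.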

The nature of series [9]: (§3) Cytotoxicity against Spodoptera frugiperda Sf9 cells assessed as mortality after 24 hrs by MTT assay. The series is classed as functional. To be noted: Sf9, 24 h, read-out: LD50 (the source's name). The method in brief: (§4)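 Sf9 cells seeded at 1 × 10^5 cells/mL for 24 h, then exposed 24 h to peptide at 0.01–200 μM (10 levels). 0.1% DMSO served as negative control, 10% Triton X-100 as positive control. Viability by MTT (0.5 mg/mL, 4 h at 26 °C), DMSO solubilisation, absorbance 550 nm. LD50 taken from the dose–mortality curve.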

The test system of series [10] is Sf9. The series is described as §3. The series is classed as functional. The method in brief: as §4

As to `CC[C@H](C)[C@H](NC(=O)[C@H](CS)NC(=O)[C@H](Cc1ccccc1)NC(=O)CNC(=O)[C@@H](NC(=O)[C@@H](NC(=O)[C@H](CC(C)C)NC(=O)CNC(=O)[C@@H](NC(=O)[C@@H]1CCCN1C(=O)[C@@H](NC(=O)[C@H](CS)NC(=O)[C@H](CCCNC(=N)N)NC(=O)[C@H](CS)NC(=O)[C@H](CC(=O)O)NC(=O)[C@H](CCCNC(=N)N)NC(=O)[C@H](CO)NC(=O)CNC(=O)[C@H](CS)NC(=O)[C@@H]1CCCN1C(=O)[C@@H]1CCCN1C(=O)[C@@H](NC(=O)[C@H](CCC(=O)O)NC(=O)[C@H](Cc1ccccc1)NC(=O)[C@@H]1CCCN1C(=O)[C@H](CO)NC(=O)[C@H](CS)NC(=O)[C@H](C)NC(=O)CNC(=O)[C@H](CO)NC(=O)[C@H](CS)NC(=O)[C@H](CC(=O)O)NC(=O)[C@@H](N)C(C)C)C(C)C)[C@@H](C)CC)[C@@H](C)CC)C(C)C)C(C)C)C(=O)N[C@@H](Cc1ccc(O)cc1)C(=O)N1CCC[C@H]1C(=O)N[C@H](C(=O)NCC(=O)O)[C@@H](C)O` (H-VDCSGACSPFEVPPCGSRDCRCIPIGLVVGFCIYPTG-OH), the result in the series on Sf9 [1] and in the series on Sf9 [5] was Active. For the same molecule, the remaining at 2 h, 200 µM in series [2] turned out to be 82%; in [7], 92%. In addition, the Activity result in the series on Beta-TC6 [3] was “Dose-dependent effect”; in the series on Beta-TC6 [4], 811.14 uIU/ml; in the series on CHO-K1 it was “Non-Toxic”; in the series with Sf9 [10] it was “Dose-dependent effect”. Besides, the remaining at 6 h, 200 µM with pepsin and at aminopeptidase was above 88% throughout. Moreover, in the series on Beta-TC6 [6], the result was inactive. Also, the remaining at 36 h in series [8] is above 90%. The LC50 in [9] worked out at 5.9 µM.
